ChEMBL document CHEMBL1212900, “Falcipain inhibitors: optimization studies of the 2-pyrimidinecarbonitrile lead series” (J Med Chem, 2010)

Columns and labels:
[1] = Inhibition of Plasmodium falciparum falcipain-2 expressed in Escherichia coli
How it was run: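 Recombinant E. coli-expressed, refolded enzyme at 0.25 nM in 100 mM sodium acetate pH 5.5, 500 μM CHAPS, 10 mM DTT, DMSO ≤1%. Substrate H-D-Val-Leu-Arg-AFC at 30 μM final. Inhibitor dilutions mixed with substrate, enzyme added last; fluorescence followed 1 h at room temperature. IC50 from percent activity versus concentration.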

[2] = Inhibition of Plasmodium falciparum falcipain-3 expressed in Escherichia coli
How it was run: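 Refolded recombinant enzyme from E. coli, 2 nM, in 100 mM sodium acetate pH 5.5 with 500 μM CHAPS and 10 mM DTT, DMSO up to 1%. H-D-Val-Leu-Arg-AFC at 150 μM final. Reaction started by enzyme addition; fluorescence monitored 1 h at room temperature. IC50 derived from percent activity plotted against inhibitor concentration.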

Plasmodium falciparum = test: Antiplasmodial activity against Plasmodium falciparum W2 after 48 hrs; assay type: functional, organism-based; conditions: W2, 48 h
How it was run: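 W2 P. falciparum grown in human erythrocytes, 2% hematocrit, RPMI with 10% human serum or 0.5% AlbuMAX II; sorbitol-synchronized. Serial dilutions from DMSO stocks added at ring stage for 48 h, medium and drug renewed at 24 h. Cells fixed in 1% formaldehyde, stained with YOYO-1, parasitemia counted by flow cytometry; IC50 from percent parasitemia versus untreated controls.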

| SMILES | IC50 [1] | IC50 [2] | IC50 (Plasmodium falciparum) |
| --- | --- | --- | --- |
| CC(C)CN(NC(=O)c1cc2cc(CN3CCN(C)CC3)ccc2o1)c1nc(C#N)ncc1Br | < 0.5 nM | 29 nM | 30 nM |
| CC(C)CN(NC(=O)c1cc2cc(OCCN3CCNCC3)ccc2o1)c1nc(C#N)ncc1Cl | 1 nM | 107 nM | 76 nM |
| CC(C)CN(NC(=O)c1ccc(-c2cccc(CN3CCN(C)CC3)c2)nc1)c1nc(C#N)ncc1Br | 0.2 nM | 38 nM | 22 nM |
| CC(C)CN(NC(=O)c1ccc(-c2ccc(CN3CCN(C)CC3)cc2)nc1)c1nc(C#N)ncc1Br | < 0.5 nM | 26 nM | 16 nM |
| CC(C)CN(NC(=O)c1cncc(-c2ccc(CN3CCN(C)CC3)cc2)c1)c1nc(C#N)ncc1Br | < 0.5 nM | < 3 nM | 1 nM |
| CC(C)CN(NC(=O)c1cncc(-c2cccc(CN3CCN(C)CC3)c2)c1)c1nc(C#N)ncc1Br | < 0.5 nM | 4 nM | 2 nM |
| CC(C)CN(NC(=O)c1ccc(-c2ccc(CN3CCN(C)CC3)cc2)o1)c1nc(C#N)ncc1Br | < 0.5 nM | 5 nM | 17 nM |
| CC(C)CN(NC(=O)Cc1ccc(OCCN2CCOCC2)cc1)c1nc(C#N)ncc1Br | 0.7 nM | 5 nM | 65 nM |
| CC(C)CN(NC(=O)Cc1ccc(OCCN2CCOCC2)cc1)c1nc(C#N)ncc1Cl | 1 nM | 8 nM | 403 nM |
| CC(C)CN(NC(=O)Cc1ccc(CN2CCN(C)CC2)cc1)c1nc(C#N)ncc1Br | 0.8 nM | 5 nM | 28 nM |
| CC(C)CN(NC(=O)Cc1ccc(CN2CCN(C)CC2)cc1)c1nc(C#N)ncc1Cl | 0.7 nM | 5 nM | 43 nM |
| CCCN1CCN(Cc2ccc(CC(=O)NN(CC(C)C)c3nc(C#N)ncc3Br)cc2)CC1 | 0.2 nM | 3 nM | 18 nM |
| CCCN1CCN(Cc2ccc(CC(=O)NN(CC(C)C)c3nc(C#N)ncc3Cl)cc2)CC1 | 0.7 nM | 6 nM | 41 nM |
| CC(C)CN(NC(=O)C(C)(C)c1ccc(OCCN2CCOCC2)cc1)c1nc(C#N)ncc1Br | 3 nM | 13 nM | 802 nM |
| CC(C)CN(NC(=O)C(C)(C)c1ccc(OCCN2CCOCC2)cc1)c1nc(C#N)ncc1Cl | 4 nM | 18 nM | 806 nM |
| CC(C)CN(NC(=O)C(C)(C)c1ccc(CN2CCN(C)CC2)cc1)c1nc(C#N)ncc1Br | 3 nM | 21 nM | 236 nM |
| CC(C)CN(NC(=O)C(C)(C)c1ccc(CN2CCN(C)CC2)cc1)c1nc(C#N)ncc1Cl | 5 nM | 46 nM | 253 nM |
| CC(C)CN(c1nc(C#N)ncc1Br)N(CCCN1CCN(C)CC1)C(=O)Cc1ccccc1 | 6 nM | 27 nM | 214 nM |
| CC(C)CN(c1nc(C#N)ncc1Cl)N(CCCN1CCN(C)CC1)C(=O)Cc1ccccc1 | 11 nM | 78 nM | 108 nM |
| CC(C)CN(c1nc(C#N)ncc1Br)N(CCCN1CCN(C)CC1)C(=O)c1ccccc1 | 7 nM | 78 nM | 166 nM |
| CC(C)CN(c1nc(C#N)ncc1Br)N(CCCN1CCN(C)CC1)C(=O)c1ccc(F)cc1 | 9 nM | 105 nM | 346 nM |
| C[C@H]1CCC[C@H]1N(NC(=O)c1ccc(CN2CCN(C)CC2)cc1)c1nc(C#N)ncc1Br (relative stereo) | 2 nM | 41 nM | 82 nM |
